Results on 2 molecules are retold here after ChEMBL document CHEMBL4706770, “SD-91 as A Potent and Selective STAT3 Degrader Capable of Achieving Complete and Long-Lasting Tumor Regression” (ACS Med Chem Lett, 2021).

Calls of active or inactive are those of the source. The calls are words filed in the database; no cut-off is given here. Bounds are passed on as bounds.

The test system of data set [1] is Mus musculus. Briefly: In vivo induction of STAT3 degradation in SCID mouse xenografted with human MOLM16 cells assessed as reduction in STAT3 in tumor tissue at 50 mg/kg, iv measured after 24 hrs by immunoblotting analysis. Type of data set: functional, organism-based. The method in brief:
(§1)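 SCID mice bearing MOLM-16 tumors given a single iv dose of 50 mg/kg or dosing vehicle. Tumor lysates immunoblotted for STAT3, STAT1 and STAT6 at time points from 1 h to at least 24 h.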
(A xenograft is tissue or cells of one species grown in another, often human tumour cells in immunodeficient mice.)

The subject of data set [2] is Mus musculus. Nature of the data set: In vivo induction of STAT1 degradation in SCID mouse xenografted with human MOLM16 cells assessed as reduction in STAT1 in tumor tissue at 50 mg/kg, iv measured after 24 hrs by immunoblotting analysis. Type of data set: functional, organism-based. The essentials: as §1
The test system of data set [3] is Mus musculus. Briefly: In vivo induction of STAT3 degradation in SCID mouse xenografted with human MOLM16 cells assessed as reduction in total STAT3 level in tumor tissue at 50 mg/kg, iv measured after 24 hrs by immunoblotting analysis. Type of data set: functional, organism-based. The method in brief:
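SCID mice bearing MOLM-16 or SU-DHL-1 xenografts given a single iv dose of 50 mg/kg or dosing vehicle. Tumor lysates immunoblotted for p-STAT3 Y705 and total STAT3 at time points up to 48 h (MOLM-16) and 24 h (SU-DHL-1).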

In data set [4] the target is T1, Signal transducer and activator of transcription 6 (Homo sapiens, UniProt P42226).
T1 sequence (P42226 whole entry): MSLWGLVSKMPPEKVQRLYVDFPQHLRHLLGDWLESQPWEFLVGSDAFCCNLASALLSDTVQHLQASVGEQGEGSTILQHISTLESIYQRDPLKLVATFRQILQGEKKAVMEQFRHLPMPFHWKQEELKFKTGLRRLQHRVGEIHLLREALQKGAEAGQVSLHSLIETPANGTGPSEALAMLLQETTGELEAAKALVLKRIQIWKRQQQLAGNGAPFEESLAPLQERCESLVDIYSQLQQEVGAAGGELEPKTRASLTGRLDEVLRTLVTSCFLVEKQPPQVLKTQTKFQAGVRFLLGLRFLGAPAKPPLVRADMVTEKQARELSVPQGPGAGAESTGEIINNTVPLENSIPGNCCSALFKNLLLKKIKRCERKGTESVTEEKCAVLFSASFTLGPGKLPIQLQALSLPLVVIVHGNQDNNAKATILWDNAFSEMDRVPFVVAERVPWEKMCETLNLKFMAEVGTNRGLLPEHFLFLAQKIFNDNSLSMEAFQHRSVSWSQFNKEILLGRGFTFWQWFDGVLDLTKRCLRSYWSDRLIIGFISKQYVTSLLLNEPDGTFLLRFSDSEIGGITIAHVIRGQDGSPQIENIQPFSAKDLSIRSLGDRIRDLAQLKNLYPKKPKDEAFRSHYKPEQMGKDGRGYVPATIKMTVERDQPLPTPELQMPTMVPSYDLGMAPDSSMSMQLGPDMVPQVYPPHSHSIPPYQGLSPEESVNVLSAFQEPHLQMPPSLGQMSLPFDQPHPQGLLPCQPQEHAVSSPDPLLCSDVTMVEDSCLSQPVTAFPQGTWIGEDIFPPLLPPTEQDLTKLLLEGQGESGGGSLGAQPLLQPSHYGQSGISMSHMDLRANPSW
Nature of the data set: Binding affinity to human recombinant STAT6 assessed as dissociation constant incubated for 15 mins by biolayer interferometry. The essentials:
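Biolayer interferometry with recombinant human STAT1, STAT2, STAT3, STAT4, STAT5A, STAT5B or STAT6 proteins containing their SH2 domain. Compound run in 2× serial dilutions from 200 nM. Kd taken from steady-state fitting of equilibrium responses against concentration using a 1:1 binding model.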
Background: Biolayer interferometry detects binding as a change in optical thickness at a sensor tip.

The nature of data set [5]: Stability of compound in buffer pH 8 assessed as conversion to (2-(((5S,8S,10aR)-8-(((S)-5-amino-1-(benzhydrylamino)-1,5-dioxopentan-2-yl)carbamoyl)-3-(8-(2-(2,6-dioxopiperidin-3-yl)-1-oxoisoindolin-4-yl)oct-7-ynoyl)-6-oxodecahydropyrrolo[1,2-a][1,5]diazocin-5-yl)carbamoyl)-1H-indole-5-carbonyl)phosphonic acid by measuring half life by LC/MS/MS analysis. The class given is physicochemical. The essentials:
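SD-36 incubated in pH 8 buffer at room temperature; percentages of parent and hydrolysis products followed over time; half-life of conversion derived from the time course.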

Data set [6] is described as follows: Drug uptake in SCID mouse xenografted with human MOLM16 cells assessed as (2-(((5S,8S,10aR)-8-(((S)-5-amino-1-(benzhydrylamino)-1,5-dioxopentan-2-yl)carbamoyl)-3-(8-(2-(2,6-dioxopiperidin-3-yl)-1-oxoisoindolin-4-yl)oct-7-yno yl)-6-oxodecahydropyrrolo[1,2-a][1,5]diazocin-5-yl)carbamoyl)-1H-indole-5-carbonyl)phosphonic acid level in tumor tissue at 50 mg/kg, iv measured after 24 hrs by LC-MS/MS. To be noted: in vivo. Type of data set: ADME, organism-based. The method in brief:
(§2)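 SCID mice bearing MOLM-16 xenografts given a single iv dose of 50 mg/kg. Concentrations of parent and hydrolysis product measured in plasma (ng/mL) and tumor tissue (ng/g) at 1, 6 and 24 h.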

The target of data set [7] is Protein cereblon/Signal transducer and activator of transcription 3 (Homo sapiens, UniProt P40763+Q96SW2). Nature of the data set: In vivo protac activity at CRBN/STAT3 degradation in SCID mouse xenografted with human MOLM16 cells assessed as reduction in STAT3 in tumor tissue at 50 mg/kg, iv measured after 24 hrs by immunoblotting analysis. Type of data set: functional, organism-based. The method in brief: as §1

Data set [8] deals with Protein cereblon/Signal transducer and activator of transcription 5A (Homo sapiens) (UniProt P42229+Q96SW2). Nature of the data set: Protac activity at CRBN/STAT5 in human SUP-M2 cells assessed as STAT5 degradation at 0.25 to 100 uM incubated for 4 hrs by Western blot analysis. To be noted: SUPM2, dose 0.25-100 µM. Type of data set: cell-based. Background: A western blot detects proteins with antibodies after separation by electrophoresis.

The nature of data set [9]: Drug uptake in SCID mouse xenografted with human MOLM16 cells assessed as (2-(((5S,8S,10aR)-8-(((S)-5-amino-1-(benzhydrylamino)-1,5-dioxopentan-2-yl)carbamoyl)-3-(8-(2-(2,6-dioxopiperidin-3-yl)-1-oxoisoindolin-4-yl)oct-7-yno yl)-6-oxodecahydropyrrolo[1,2-a][1,5]diazocin-5-yl)carbamoyl)-1H-indole-5-carbonyl)phosphonic acid level in tumor tissue at 50 mg/kg, iv measured after 6 hrs by LC-MS/MS. Type of data set: ADME, organism-based. As to conditions: in vivo. The essentials: as §2

Data set [10] deals with Protein cereblon/Signal transducer and activator of transcription 6 (Homo sapiens) (UniProt P42226+Q96SW2). Nature of the data set: Protac activity at CRBN/STAT6 in human SU-DHL-1 cells assessed as STAT6 degradation at 0.25 to 100 uM incubated for 4 hrs by Western blot analysis. The class given is cell-based. To be noted: dose 0.25-100 µM.
In data set [11] the target is Protein cereblon/Signal transducer and activator of transcription 1-alpha/beta (Homo sapiens) (UniProt P42224+Q96SW2). Nature of the data set: In vivo protac activity at CRBN/STAT1 degradation in SCID mouse xenografted with human MOLM16 cells assessed as reduction in STAT1 in tumor tissue at 50 mg/kg, iv measured after 24 hrs by immunoblotting analysis. Type of data set: functional, organism-based. The method in brief:
as §1

Chain of Protein cereblon/Signal transducer and activator of transcription 5A (Homo sapiens) (P42229 whole entry, looked up): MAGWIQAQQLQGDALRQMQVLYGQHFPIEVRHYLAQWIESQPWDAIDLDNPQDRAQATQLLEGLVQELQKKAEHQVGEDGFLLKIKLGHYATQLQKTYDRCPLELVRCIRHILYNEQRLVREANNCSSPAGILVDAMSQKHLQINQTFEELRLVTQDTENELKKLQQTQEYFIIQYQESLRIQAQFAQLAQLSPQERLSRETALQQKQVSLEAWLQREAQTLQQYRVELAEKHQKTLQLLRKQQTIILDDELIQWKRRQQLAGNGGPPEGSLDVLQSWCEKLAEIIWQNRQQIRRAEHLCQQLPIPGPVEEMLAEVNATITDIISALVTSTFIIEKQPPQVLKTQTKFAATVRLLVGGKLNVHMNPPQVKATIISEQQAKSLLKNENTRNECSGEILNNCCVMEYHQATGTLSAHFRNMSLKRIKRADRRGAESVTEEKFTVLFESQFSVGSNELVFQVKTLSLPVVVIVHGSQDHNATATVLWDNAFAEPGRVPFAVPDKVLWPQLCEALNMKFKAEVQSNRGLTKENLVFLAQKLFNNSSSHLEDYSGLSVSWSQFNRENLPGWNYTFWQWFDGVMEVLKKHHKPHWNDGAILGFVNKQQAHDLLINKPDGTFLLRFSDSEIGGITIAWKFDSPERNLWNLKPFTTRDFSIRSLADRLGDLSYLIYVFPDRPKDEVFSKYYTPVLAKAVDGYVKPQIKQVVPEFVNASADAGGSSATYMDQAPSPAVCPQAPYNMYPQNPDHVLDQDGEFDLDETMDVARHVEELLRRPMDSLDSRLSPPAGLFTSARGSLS
Chain of Protein cereblon/Signal transducer and activator of transcription 5A (Homo sapiens) (Q96SW2 whole entry, looked up): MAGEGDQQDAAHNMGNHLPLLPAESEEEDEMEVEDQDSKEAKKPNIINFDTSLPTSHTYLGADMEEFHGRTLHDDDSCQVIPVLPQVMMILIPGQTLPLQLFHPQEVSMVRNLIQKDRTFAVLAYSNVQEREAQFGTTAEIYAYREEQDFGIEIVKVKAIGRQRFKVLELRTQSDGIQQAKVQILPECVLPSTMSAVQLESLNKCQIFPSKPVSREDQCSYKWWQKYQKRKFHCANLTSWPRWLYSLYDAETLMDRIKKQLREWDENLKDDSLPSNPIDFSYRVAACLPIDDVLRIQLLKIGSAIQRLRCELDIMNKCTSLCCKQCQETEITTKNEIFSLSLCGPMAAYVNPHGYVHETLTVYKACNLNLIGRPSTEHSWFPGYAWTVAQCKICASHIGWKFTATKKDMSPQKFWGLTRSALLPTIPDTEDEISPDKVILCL
Chain of Protein cereblon/Signal transducer and activator of transcription 6 (Homo sapiens) (Q96SW2 whole entry partner, one chain of several): as the sequence (Q96SW2 whole entry, looked up) above
Chain of Protein cereblon/Signal transducer and activator of transcription 3 (P40763 2-770 limits assumed): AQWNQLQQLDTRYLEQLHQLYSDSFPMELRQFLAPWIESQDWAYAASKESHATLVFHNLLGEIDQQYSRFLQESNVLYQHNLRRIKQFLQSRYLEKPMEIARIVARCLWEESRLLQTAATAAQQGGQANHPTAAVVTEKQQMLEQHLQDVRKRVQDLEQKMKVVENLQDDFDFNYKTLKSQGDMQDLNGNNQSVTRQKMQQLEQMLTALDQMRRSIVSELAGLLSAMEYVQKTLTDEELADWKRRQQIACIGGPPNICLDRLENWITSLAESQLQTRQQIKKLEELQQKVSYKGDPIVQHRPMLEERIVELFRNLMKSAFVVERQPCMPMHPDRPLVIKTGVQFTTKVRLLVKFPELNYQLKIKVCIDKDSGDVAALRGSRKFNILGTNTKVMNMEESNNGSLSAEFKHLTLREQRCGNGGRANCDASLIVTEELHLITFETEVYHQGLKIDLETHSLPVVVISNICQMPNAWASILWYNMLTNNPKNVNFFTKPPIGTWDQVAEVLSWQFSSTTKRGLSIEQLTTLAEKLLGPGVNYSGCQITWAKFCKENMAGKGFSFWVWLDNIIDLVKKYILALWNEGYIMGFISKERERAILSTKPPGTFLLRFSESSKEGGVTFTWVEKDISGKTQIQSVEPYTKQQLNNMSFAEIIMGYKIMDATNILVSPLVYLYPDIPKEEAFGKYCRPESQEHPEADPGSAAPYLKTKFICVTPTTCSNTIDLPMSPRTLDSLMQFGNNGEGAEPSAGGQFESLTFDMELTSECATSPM
Chain of Protein cereblon/Signal transducer and activator of transcription 3 (Q96SW2 whole entry partner): as the sequence (Q96SW2 whole entry, looked up) above

By Kd is commonly meant the constant that tells how readily two partners part at equilibrium. For the molecule `NC(=O)CC[C@H](NC(=O)[C@@H]1CC[C@@H]2CCN(C(=O)CCCCCC#Cc3cccc4c3CN(C3CCC(=O)NC3=O)C4=O)C[C@H](NC(=O)c3cc4cc(C(=O)P(=O)(O)O)ccc4[nH]3)C(=O)N21)C(=O)NC(c1ccccc1)c1ccccc1` (stereo partly specified), the result with Mus musculus [1] and with Mus musculus [3] was Active. The outcome in the data set on Mus musculus [2] was inactive. Further, the equilibrium dissociation constant (Kd) in data set [4] was more than 10 nM.

`NC(=O)CC[C@H](NC(=O)[C@@H]1CC[C@@H]2CCN(C(=O)CCCCCC#Cc3cccc4c3CN(C3CCC(=O)NC3=O)C4=O)C[C@H](NC(=O)c3cc4cc(C(F)(F)P(=O)(O)O)ccc4[nH]3)C(=O)N21)C(=O)NC(c1ccccc1)c1ccccc1` (stereo partly specified): the t1/2 in [5] came out at 22 h. Moreover, the Drug uptake in [6] stood at 396 ng/g; in data set [9] it was 1750 ng/g. Also, in data set [7], the result was Active. Also, the result in data set [8], in data set [10] and in [11] was inactive.
